Active and inactive are the calls of the source. The rule behind the calls is not given here.
How the values were obtained:
[1] = Cytotoxicity against human PC3M cells after 72 hrs by Alamar Blue assay; format: functional, cell-based, PC-3M
In short: (§1)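 Resazurin-based colorimetric cell viability read-out on human cancer cells (MCF-7 breast; PC-3M metastatic prostate adenocarcinoma), run in vitro in a panel that also included normal human lung fibroblast WI-38 cells.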

[2] = Cytotoxicity against human WI38 cells after 72 hrs by Alamar Blue assay; format: cell-based; conditions: WI-38, 72 h
In short: (§2)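 In vitro cytotoxicity was read by the colorimetric resazurin (AlamarBlue) assay of cell viability. The panel covered human non-small cell lung NCI-H460, CNS glioma SF-268, breast MCF-7, metastatic breast adenocarcinoma MDA-MB-231, metastatic prostate adenocarcinoma PC-3M and neuroblastoma CHP-100 cancer lines, plus normal human lung fibroblast WI-38 cells.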

NCI-H460 [3] = assay: Cytotoxicity against human NCI-H460 cells after 72 hrs by Alamar Blue assay; format: functional, cell-based; in short: as §2
MCF7 [4] = assay: Cytotoxicity against human MCF7 cells after 72 hrs by Alamar Blue assay; format: functional, cell-based; in short: as §1
MDA-MB-231 [5] = assay: Cytotoxicity against human MDA-MB-231 cells after 72 hrs by Alamar Blue assay; format: functional, cell-based; in short: as §2
[6] = Cytotoxicity against human CHP100 cells after 72 hrs by Alamar Blue assay; format: functional, cell-based; conditions: CHP100, 72 h; in short: as §2
SF-268 [7] = assay: Cytotoxicity against human SF268 cells after 72 hrs by Alamar Blue assay; format: functional, cell-based; in short: as §2
MDA-MB-231 [8] = assay: Cytotoxicity against human MDA-MB-231 cells up to 5 uM after 72 hrs by Alamar Blue assay; format: functional, cell-based; in short: as §2
PC-3M = assay: Cytotoxicity against human PC3M cells up to 5 uM after 72 hrs by Alamar Blue assay; format: functional, cell-based; in short: as §2
SF-268 [9] = assay: Cytotoxicity against human SF268 cells up to 5 uM after 72 hrs by Alamar Blue assay; format: functional, cell-based; in short: as §2
[10] = Cytotoxicity against human WI38 cells up to 5 uM after 72 hrs by Alamar Blue assay; format: cell-based; conditions: wi-38, 72 h; in short: as §2
NCI-H460 [11] = assay: Cytotoxicity against human NCI-H460 cells up to 5 uM after 72 hrs by Alamar Blue assay; format: functional, cell-based; in short: as §2
CHP100 = assay: Cytotoxicity against human CHP100 cells up to 5 uM after 72 hrs by Alamar Blue assay; format: functional, cell-based; in short: as §2
MCF7 [12] = assay: Cytotoxicity against human MCF7 cells up to 5 uM after 72 hrs by Alamar Blue assay; format: functional, cell-based; in short: as §2

Question: For `COc1ccc(C(=O)O[C@H]2C=COC=C3C[C@]45SSSS[C@](Cc6ccc(O)cc6)(C(=O)N4[C@@H]32)N(C)C5=O)cc1O`, which IC50 ([1]; Homo sapiens, PC-3M, 72 h) is on record?
Answer: 170 nM

Question: And the IC50 [2]?
Answer: 240 nM

Question: What about the IC50 (NCI-H460 [3]; Homo sapiens, NCI-H460, 72 h) of the same compound?
Answer: 150 nM

Question: And the IC50 (MCF7 [4]; Homo sapiens, MCF7, 72 h)?
Answer: 140 nM

Question: And the IC50 (MDA-MB-231 [5]; Homo sapiens, MDA-MB-231, 72 h)?
Answer: 60 nM

Question: What about the IC50 [6] of the same compound?
Answer: 100 nM

Question: And the IC50 (SF-268 [7]; Homo sapiens, SF-268, 72 h)?
Answer: 60 nM

Question: Which Activity (MDA-MB-231 [8]) does the source give for `CC(C)=CCC[C@@]1(C(=O)O)[C@H]2C/C=C(\C)CC/C=C(\C)CC[C@H]1[C@@]1(CC2)CO1` here?
Answer: inactive

Question: And the Activity (PC-3M)?
Answer: inactive

Question: And the Activity (SF-268 [9])?
Answer: inactive

Question: And the Activity [10]?
Answer: Non-toxic

Question: What about the Activity (NCI-H460 [11]) of the same compound?
Answer: inactive

Question: And the Activity (CHP100)?
Answer: inactive

Question: What about the Activity (MCF7 [12]) of the same compound?
Answer: inactive

Question: What does the source list for `CC(C)=CCC[C@@]1(C(=O)O)[C@@H]2CC=C(CO)[C@@H]1CC/C(C)=C/CC/C(C)=C/C2`?
Answer: Activity (MDA-MB-231 [8]): inactive; Activity (PC-3M): inactive; Activity (SF-268 [9]): inactive; Activity [10]: Non-toxic; Activity (NCI-H460 [11]): inactive; Activity (CHP100): inactive; Activity (MCF7 [12]): inactive

Question: What does the source list for `C=C(C)[C@H]1COc2c(C)cc3oc4ccc(CC=C(C)C)c(O)c4c(=O)c3c2[C@H]1O` (relative stereo)?
Answer: Activity (MDA-MB-231 [8]): inactive; Activity (PC-3M): inactive; Activity (SF-268 [9]): inactive; Activity [10]: Non-toxic; Activity (NCI-H460 [11]): inactive; Activity (CHP100): inactive; Activity (MCF7 [12]): inactive

Question: For `COc1cc2c(c3oc4cccc(O)c4c(=O)c13)[C@@H]1C=CO[C@@H]1O2` [STERIGMATOCYSTIN], which IC50 ([1]; pc-3m) is on record?
Answer: 3230 nM

Question: And the IC50 (NCI-H460 [3]; nci-h460)?
Answer: 3410 nM

Question: And the IC50 (MCF7 [4]; mcf7)?
Answer: 3630 nM

Question: And the IC50 (MDA-MB-231 [5]; mda-mb-231)?
Answer: 2750 nM

Question: What about the IC50 (SF-268 [7]; sf-268) of the same compound?
Answer: 2960 nM

Question: Which Activity (MDA-MB-231 [8]) does the source give for `CC(C)=CCC[C@@]1(C(=O)O)[C@H]2C/C=C(\C)CC/C=C(\C)CC[C@H]1[C@@H](C=O)CC2` here?
Answer: inactive

Question: What about the Activity (PC-3M) of the same compound?
Answer: inactive

Question: What about the Activity (SF-268 [9]) of the same compound?
Answer: inactive

Question: And the Activity [10]?
Answer: Non-toxic

Question: And the Activity (NCI-H460 [11])?
Answer: inactive

Question: What about the Activity (CHP100) of the same compound?
Answer: inactive

Question: What about the Activity (MCF7 [12]) of the same compound?
Answer: inactive

Question: Which Activity (MDA-MB-231 [8]) does the source give for `CC(C)=CCc1ccc2c(c1O)C(=O)c1c(O)cc(C)c3c1C(O2)C(C(C)(C)O)CO3` (stereo unspecified) here?
Answer: inactive

Question: What about the Activity (PC-3M) of the same compound?
Answer: inactive

Question: What about the Activity (SF-268 [9]) of the same compound?
Answer: inactive

Question: And the Activity [10]?
Answer: Non-toxic

Question: And the Activity (NCI-H460 [11])?
Answer: inactive

Question: What about the Activity (CHP100) of the same compound?
Answer: inactive

Question: What about the Activity (MCF7 [12]) of the same compound?
Answer: inactive

Question: With `CC(C)=CCC[C@@]1(C=O)[C@H]2C/C=C(\C)CC/C=C(\C)CC[C@H]1[C@@]1(CC2)CO1` as the compound, how does the Activity (MDA-MB-231 [8]) read?
Answer: inactive

Question: And the Activity (PC-3M)?
Answer: inactive

Question: And the Activity (SF-268 [9])?
Answer: inactive

Question: And the Activity [10]?
Answer: Non-toxic

Question: And the Activity (NCI-H460 [11])?
Answer: inactive

Question: What about the Activity (CHP100) of the same compound?
Answer: inactive

Question: And the Activity (MCF7 [12])?
Answer: inactive

Question: With `COc1cccc2c1C(=O)c1c(O)c3c(c(O)c1C2=O)C[C@@](O)(C(=O)CO)C[C@@H]3O[C@H]1C[C@H](N)[C@H](O)[C@H](C)O1` [DOXORUBICIN] as the compound, how does the IC50 ([1]; Homo sapiens, PC-3M, 72 h) read?
Answer: 270 nM

Question: And the IC50 (NCI-H460 [3]; Homo sapiens, NCI-H460, 72 h)?
Answer: 50 nM

Question: And the IC50 (MDA-MB-231 [5]; Homo sapiens, MDA-MB-231, 72 h)?
Answer: 680 nM

Question: What about the IC50 [6] of the same compound?
Answer: 790 nM

Question: What about the IC50 (SF-268 [7]; Homo sapiens, SF-268, 72 h) of the same compound?
Answer: 310 nM

Question: With `CC(C)=CCC[C@@]1(C(=O)O)[C@H]2C/C=C(\C)CC/C=C(\C)CC[C@H]1[C@H](C=O)CC2` as the compound, how does the Activity (MDA-MB-231 [8]) read?
Answer: inactive

Question: What about the Activity (PC-3M) of the same compound?
Answer: inactive

Question: What about the Activity (SF-268 [9]) of the same compound?
Answer: inactive

Question: And the Activity [10]?
Answer: Non-toxic

Question: And the Activity (NCI-H460 [11])?
Answer: inactive

Question: And the Activity (CHP100)?
Answer: inactive

Question: What about the Activity (MCF7 [12]) of the same compound?
Answer: inactive
